Like-named read-outs stand apart in the source and are kept apart here.
Tests used:
wildtype EGFR = wildtype EGFR (Homo sapiens, UniProt P00533); assay: Western blot of total EGFR protein in wildtype EGFR Ba/F3 cells; assay type: cell-based, murine; details: increasing concentrations, 6, 24 and 48 hours
Method in brief: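 Wildtype EGFR Ba/F3 cells exposed to rising test-compound concentrations for 6, 24 and 48 h, then lysed and immunoblotted for total EGFR with tubulin as loading control. Band densitometry was normalised to tubulin and expressed as percent EGFR remaining relative to DMSO control. The same treatment was run in parallel on L858R/T790M Ba/F3 cells.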

EGFR L858R/T790M = EGFR L858R/T790M (Homo sapiens, UniProt P00533, L858R/T790M); assay: HTRF kinase assay of purified EGFR L858R/T790M; assay type: biochemical; details: for IC50: read-out: IC50 against EGFR L858R/T790M, HTRF assay, purified enzyme
[1] = test system: L858R/T790M/L718Q EGFR Ba/F3 cells; assay: Ba/F3 cell proliferation assay, L858R/T790M/L718Q EGFR; assay type: cell-based, murine
[2] = test system: L858R/T790M/C797S EGFR Ba/F3 cells; assay: Ba/F3 cell proliferation assay, L858R/T790M/C797S EGFR; assay type: cell-based, murine
L858R/T790M EGFR = L858R/T790M EGFR (Homo sapiens, UniProt P00533, L858R/T790M); assay: Western blot of total EGFR protein in L858R/T790M Ba/F3 cells; assay type: cell-based, murine; details: L858R/T790M Ba/F3, 24 hours, 0.1 μM DDC-01-163; 10 μM pomalidomide, 1 μM JBJ-07-149 or increasing MLN4924
CRBN = CRBN (Homo sapiens, UniProt Q96SW2); assay: Cellular CRBN engagement assay; assay type: cell-based; details: restoration of BRD4BD2-GFP signal, Figure 2B
CRBN, sequence (Q96SW2 whole entry, species assumed): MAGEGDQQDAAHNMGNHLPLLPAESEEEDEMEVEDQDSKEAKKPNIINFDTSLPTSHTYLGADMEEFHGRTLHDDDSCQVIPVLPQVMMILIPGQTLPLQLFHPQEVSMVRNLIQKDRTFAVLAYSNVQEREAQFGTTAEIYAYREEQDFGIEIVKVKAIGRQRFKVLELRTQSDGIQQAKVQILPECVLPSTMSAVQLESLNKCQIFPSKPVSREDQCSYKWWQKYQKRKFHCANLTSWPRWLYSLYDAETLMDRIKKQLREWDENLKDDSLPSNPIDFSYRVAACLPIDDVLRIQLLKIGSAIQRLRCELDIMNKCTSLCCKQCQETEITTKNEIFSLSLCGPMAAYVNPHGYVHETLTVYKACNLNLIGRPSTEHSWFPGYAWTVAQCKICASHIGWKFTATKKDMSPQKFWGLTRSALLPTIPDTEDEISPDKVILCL

| Compound | effect on EGFR protein levels in wildtype Ba/F3 cells (wildtype EGFR) | IC50 (EGFR L858R/T790M) [nM] | effect on EGFR degradation by DDC-01-163 (competition / rescue) (L858R/T790M EGFR) | also measured |
| --- | --- | --- | --- | --- |
| O=C1CCC(N2C(=O)c3cccc(NCCOCCOCCOCCN4CCN(c5ccc(-c6ccc7c(c6)C(=O)N(C(C(=O)Nc6nccs6)c6cc(F)ccc6O)C7)cc5)CC4)c3C2=O)C(=O)N1 (stereo not drawn) [JBJ-07-038] | did not affect protein levels | 19 | – | – |
| O=C(Nc1nccs1)C(c1ccccc1)N1Cc2ccc(-c3ccc(N4CCNCC4)nc3)cc2C1=O (stereo not drawn) [JBJ-07-149] | – | 1.1 | prevented EGFR degradation | sensitivity of LT/L718Q EGFR Ba/F3 cells in cell proliferation assay ([1]; L858R/T790M/L718Q EGFR Ba/F3 cells): resistant; sensitivity of LT/C797S EGFR Ba/F3 cells in cell proliferation assay ([2]; L858R/T790M/C797S EGFR Ba/F3 cells): resistant |
| O=C1CCC(N2C(=O)c3cccc(NCCOCCOCCOCCN4CCN(c5ccc(-c6ccc7c(c6)C(=O)N(C(C(=O)Nc6nccs6)c6cc(F)ccc6F)C7)cc5)CC4)c3C2=O)C(=O)N1 (stereo not drawn) [JBJ-07-200] | did not affect protein levels | 390 | – | cellular CRBN engagement (CRBN): more potent CRBN engagement than JBJ-07-038; reduction of biochemical activity compared to DDC-01-163 (EGFR L858R/T790M; ratio of IC50 values): 9 fold; reduction of biochemical activity compared to JBJ-07-038 (EGFR L858R/T790M; ratio of IC50 values): 21 fold |
| NS(=O)(=O)OC[C@@H]1C[C@@H](n2ccc3c(N[C@H]4CCc5ccccc54)ncnc32)C[C@@H]1O [MLN4924] | – | – | rescue EGFR degradation | – |
| C=CC(=O)Nc1cc(Nc2nccc(-c3cn(C)c4ccccc34)n2)c(OC)cc1N(C)CCN(C)C [osimertinib, reference compound] | – | – | – | sensitivity of LT/L718Q EGFR Ba/F3 cells in cell proliferation assay [1]: resistant; sensitivity of LT/C797S EGFR Ba/F3 cells in cell proliferation assay [2]: resistant |
| Nc1cccc2c1C(=O)N(C1CCC(=O)NC1=O)C2=O (stereo not drawn) [pomalidomide] | – | – | prevented EGFR degradation | – |

— publication PMC7686272 (Angewandte Chemie (International ed. in English), 2020)
